Converted amounts (≈) assume the structure as drawn.
Experiments:
[1] = test system: M. abscessus ATCC 19977 ∆3508c ∆2780c; experiment: MIC, double deletion mutant ∆whiB7 ∆tetV; format: cell-based, Mycobacterium abscessus; conditions: ∆tetV MIC divided by ∆whiB7 ∆tetV MIC
[2] = test system: M. abscessus ATCC 19977 ∆2780c (∆tetV); experiment: MIC, isogenic deletion mutant ∆tetV; format: cell-based, Mycobacterium abscessus; conditions: for WT/∆2780c ratio: WT MIC divided by ∆tetV MIC
[3] = test system: 2593-resistant spontaneous Mab mutants (Mab ATCC 19977); experiment: Selection and MIC testing of 2593-resistant spontaneous Mab mutants; format: cell-based, Mycobacterium abscessus; conditions: cross-resistance test
[4] = test system: M. abscessus ATCC 19977 ∆3508c (∆whiB7); experiment: MIC, isogenic deletion mutant ∆whiB7; format: cell-based, Mycobacterium abscessus; conditions: versus wild type
[5] = test system: purified M. smegmatis ATCC 19420 ribosomes; experiment: Mycobacterial cell-free translation inhibition assay; format: biochemical, Mycobacterium smegmatis; conditions: read-out: IC50 M. smg ribo
M. abscessus ATCC 19977 = experiment: microbe, parasite or virus in culture; format: cell-based, Mycobacterium abscessus; conditions: Mycobacteroides abscessus, ATCC19977, 120 h, read-out: MIC M. abs
Mab ATCC 19977 = experiment: Whole-cell accumulation assay; format: cell-based, Mycobacterium abscessus; conditions: 100 µM compound, 30 min; mean ± SD
Outline: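 Mab grown in MHB2 + 0.05% tyloxapol (37 °C, shaking) to OD600 0.5–0.6 was washed in PBS with 0.05% Tween-80 and 5% glucose. The concentrated suspension was incubated with 100 µM compound (1% DMSO) for 30 min at 37 °C, then washed three times; an aliquot was taken for CFU. Pellets were lysed and filtered supernatant quantified by LC-MS/MS. A = C×V/CFU, normalized to 10^10 CFU. Biological triplicate, mean and SD; ANOVA with Dunnett versus SPC.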

[6] = test system: M. abscessus ATCC 19977 ∆2780c (∆tetV); conditions: ref [7], [17]; cited from earlier work

Compound | ∆2780c/∆3508c ∆2780c ratio [1] | WT/∆2780c ratio [2] | susceptibility of 2593-resistant mutants [3] | increase in susceptibility against the ΔwhiB7 strain [4] | IC50 [5] [nM] | MIC (M. abscessus ATCC 19977) [µg/mL] | increase in susceptibility in the ΔtetV strain ([2]; versus wild type) [fold] | whole-cell accumulation (Mab ATCC 19977) [nM/10^10 CFU] | increase in SPC susceptibility of Mab Δ2780c deletion mutants [6] [fold]
NCC[C@H](O)C(=O)N[C@@H]1C[C@H](N)[C@@H](O[C@H]2O[C@H](CN)[C@@H](O)[C@H](O)[C@H]2O)[C@H](O)[C@H]1O[C@H]1O[C@H](CO)[C@@H](O)[C@H](N)[C@H]1O [AMK, amikacin] | 8 | 1 | remained susceptible | – | – | – | – | – | –
CN[C@@H]1[C@H](O)[C@H](NC)[C@H]2O[C@@]3(O)C(=O)C[C@@H](C)O[C@H]3O[C@@H]2[C@H]1O [SPC, spectinomycin] | 1 | 64 | – | eightfold | 800 ± 210 | 256 (≈ 770 µM) | 64 | 38.2 ± 9.0 | > 100

Source: publication PMC10786304 (Proceedings of the National Academy of Sciences of the …, 2024)
